According to ChEMBL document CHEMBL2331499, “N2-Trimethylacetyl substituted and unsubstituted-N4-phenylsubstituted-6-(2-pyridin-2-ylethyl)-7H-pyrrolo[2,3-d]pyrimidine-2,4-diamines: design, cellular receptor tyrosine kinase inhibitory activities and in vivo evaluation as antiangiogenic, antimetastatic and antitumor agents” (Bioorg Med Chem, 2013):
pIC50: −log10 of the molar value. The source made the active and inactive calls. The rule behind the calls is not given here.

How the values were obtained:
Chorioallantoic membrane [1] = assay: Inhibition of VEGF165/bFGF-induced angiogenesis in chicken chorioallantoic membrane assessed a s decrease in number of vessels formed treated 8 hrs after VEGF/bFGF addition measured after 48 hrs by dissecting microscopic analysis; assay type: functional; conditions: Gallus gallus
[2] = target: T1, Vascular endothelial growth factor receptor 1 (Homo sapiens, UniProt P17948); assay: Inhibition of VEGF-induced VEGFR1 phosphorylation in human A498 cells overexpressing Flt-1 pretreated for 60 mins prior to VEGF addition measured after 10 mins by phosphotyrosine ELISA cytoblot analysis; assay type: cell-based
T1 sequence (P17948 whole entry): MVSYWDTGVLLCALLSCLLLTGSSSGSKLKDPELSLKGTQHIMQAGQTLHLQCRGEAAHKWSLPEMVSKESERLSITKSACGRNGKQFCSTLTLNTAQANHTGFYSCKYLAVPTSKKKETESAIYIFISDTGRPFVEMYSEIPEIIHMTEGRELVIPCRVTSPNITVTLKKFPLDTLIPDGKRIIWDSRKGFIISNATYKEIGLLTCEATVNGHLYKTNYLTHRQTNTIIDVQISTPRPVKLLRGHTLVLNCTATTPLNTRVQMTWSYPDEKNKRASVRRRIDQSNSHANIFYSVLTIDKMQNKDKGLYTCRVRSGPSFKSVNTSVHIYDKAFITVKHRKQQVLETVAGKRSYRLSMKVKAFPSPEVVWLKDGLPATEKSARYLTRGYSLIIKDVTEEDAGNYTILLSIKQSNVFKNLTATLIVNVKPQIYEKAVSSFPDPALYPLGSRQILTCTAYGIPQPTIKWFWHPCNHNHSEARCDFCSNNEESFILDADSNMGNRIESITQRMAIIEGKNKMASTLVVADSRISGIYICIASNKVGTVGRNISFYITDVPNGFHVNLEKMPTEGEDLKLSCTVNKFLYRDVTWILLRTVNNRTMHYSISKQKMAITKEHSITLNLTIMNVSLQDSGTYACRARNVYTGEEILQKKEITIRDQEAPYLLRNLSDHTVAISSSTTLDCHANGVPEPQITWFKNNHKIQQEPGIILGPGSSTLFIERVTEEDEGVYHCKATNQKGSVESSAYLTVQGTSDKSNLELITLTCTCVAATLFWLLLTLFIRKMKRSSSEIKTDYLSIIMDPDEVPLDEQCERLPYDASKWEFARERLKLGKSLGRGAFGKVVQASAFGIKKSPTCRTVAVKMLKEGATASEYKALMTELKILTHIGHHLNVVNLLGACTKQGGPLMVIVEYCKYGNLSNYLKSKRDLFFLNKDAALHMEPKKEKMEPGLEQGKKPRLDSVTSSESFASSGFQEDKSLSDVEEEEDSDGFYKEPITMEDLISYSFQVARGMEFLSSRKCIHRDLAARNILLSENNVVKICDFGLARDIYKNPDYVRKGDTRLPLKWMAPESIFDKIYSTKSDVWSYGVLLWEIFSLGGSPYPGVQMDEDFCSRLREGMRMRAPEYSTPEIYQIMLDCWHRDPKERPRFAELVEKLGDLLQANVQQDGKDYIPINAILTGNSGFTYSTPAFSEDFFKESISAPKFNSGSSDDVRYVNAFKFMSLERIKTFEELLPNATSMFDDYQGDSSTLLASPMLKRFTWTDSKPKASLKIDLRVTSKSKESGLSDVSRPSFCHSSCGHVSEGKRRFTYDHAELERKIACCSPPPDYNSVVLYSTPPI

[3] = target: T2, Vascular endothelial growth factor receptor 2 (Homo sapiens, UniProt P35968); assay type: cell-based, U-251
T2 sequence (P35968 whole entry): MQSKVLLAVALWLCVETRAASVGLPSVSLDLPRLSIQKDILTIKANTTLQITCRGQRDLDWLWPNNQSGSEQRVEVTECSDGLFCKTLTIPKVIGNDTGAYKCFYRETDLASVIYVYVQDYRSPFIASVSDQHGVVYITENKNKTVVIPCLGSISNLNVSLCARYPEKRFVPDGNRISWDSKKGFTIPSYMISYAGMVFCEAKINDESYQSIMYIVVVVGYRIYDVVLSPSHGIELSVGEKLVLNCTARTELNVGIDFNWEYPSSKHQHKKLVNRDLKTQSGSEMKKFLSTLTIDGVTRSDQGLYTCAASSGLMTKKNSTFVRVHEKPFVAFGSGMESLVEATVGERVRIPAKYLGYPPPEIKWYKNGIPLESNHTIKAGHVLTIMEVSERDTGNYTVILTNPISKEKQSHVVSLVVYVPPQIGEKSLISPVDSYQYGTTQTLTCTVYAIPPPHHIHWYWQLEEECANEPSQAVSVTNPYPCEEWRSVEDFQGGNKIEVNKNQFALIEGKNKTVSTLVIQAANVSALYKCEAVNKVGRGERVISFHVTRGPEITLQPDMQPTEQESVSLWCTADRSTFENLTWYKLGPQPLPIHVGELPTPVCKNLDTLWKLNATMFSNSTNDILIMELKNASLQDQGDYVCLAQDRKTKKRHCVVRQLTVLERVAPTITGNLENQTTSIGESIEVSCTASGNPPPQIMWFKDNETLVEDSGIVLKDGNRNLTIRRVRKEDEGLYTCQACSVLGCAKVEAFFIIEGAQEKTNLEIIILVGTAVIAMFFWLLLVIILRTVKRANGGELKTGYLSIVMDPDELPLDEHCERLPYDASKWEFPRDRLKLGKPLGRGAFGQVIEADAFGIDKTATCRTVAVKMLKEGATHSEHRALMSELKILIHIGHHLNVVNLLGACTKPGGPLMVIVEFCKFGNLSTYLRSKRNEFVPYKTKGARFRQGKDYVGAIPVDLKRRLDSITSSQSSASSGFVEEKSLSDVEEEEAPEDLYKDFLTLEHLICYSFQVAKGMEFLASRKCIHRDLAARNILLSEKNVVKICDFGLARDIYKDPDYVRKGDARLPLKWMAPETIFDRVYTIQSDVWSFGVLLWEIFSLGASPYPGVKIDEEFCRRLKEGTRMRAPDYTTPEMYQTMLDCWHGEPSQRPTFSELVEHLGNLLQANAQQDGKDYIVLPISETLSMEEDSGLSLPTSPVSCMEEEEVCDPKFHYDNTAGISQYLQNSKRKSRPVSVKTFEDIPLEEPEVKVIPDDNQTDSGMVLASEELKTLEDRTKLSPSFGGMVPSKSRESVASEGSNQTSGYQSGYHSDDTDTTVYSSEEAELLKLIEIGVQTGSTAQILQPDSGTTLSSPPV

[4] = target: Epidermal growth factor receptor (Homo sapiens, UniProt P00533); assay type: cell-based, A-431;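 also: EGF-stimulated EGFR phosphorylation in human A431 cells, compound preincubation 60 min before EGF, phosphotyrosine ELISA cytoblot read 10 min after stimulation, inhibition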
Sequence of Epidermal growth factor receptor (P00533 whole entry): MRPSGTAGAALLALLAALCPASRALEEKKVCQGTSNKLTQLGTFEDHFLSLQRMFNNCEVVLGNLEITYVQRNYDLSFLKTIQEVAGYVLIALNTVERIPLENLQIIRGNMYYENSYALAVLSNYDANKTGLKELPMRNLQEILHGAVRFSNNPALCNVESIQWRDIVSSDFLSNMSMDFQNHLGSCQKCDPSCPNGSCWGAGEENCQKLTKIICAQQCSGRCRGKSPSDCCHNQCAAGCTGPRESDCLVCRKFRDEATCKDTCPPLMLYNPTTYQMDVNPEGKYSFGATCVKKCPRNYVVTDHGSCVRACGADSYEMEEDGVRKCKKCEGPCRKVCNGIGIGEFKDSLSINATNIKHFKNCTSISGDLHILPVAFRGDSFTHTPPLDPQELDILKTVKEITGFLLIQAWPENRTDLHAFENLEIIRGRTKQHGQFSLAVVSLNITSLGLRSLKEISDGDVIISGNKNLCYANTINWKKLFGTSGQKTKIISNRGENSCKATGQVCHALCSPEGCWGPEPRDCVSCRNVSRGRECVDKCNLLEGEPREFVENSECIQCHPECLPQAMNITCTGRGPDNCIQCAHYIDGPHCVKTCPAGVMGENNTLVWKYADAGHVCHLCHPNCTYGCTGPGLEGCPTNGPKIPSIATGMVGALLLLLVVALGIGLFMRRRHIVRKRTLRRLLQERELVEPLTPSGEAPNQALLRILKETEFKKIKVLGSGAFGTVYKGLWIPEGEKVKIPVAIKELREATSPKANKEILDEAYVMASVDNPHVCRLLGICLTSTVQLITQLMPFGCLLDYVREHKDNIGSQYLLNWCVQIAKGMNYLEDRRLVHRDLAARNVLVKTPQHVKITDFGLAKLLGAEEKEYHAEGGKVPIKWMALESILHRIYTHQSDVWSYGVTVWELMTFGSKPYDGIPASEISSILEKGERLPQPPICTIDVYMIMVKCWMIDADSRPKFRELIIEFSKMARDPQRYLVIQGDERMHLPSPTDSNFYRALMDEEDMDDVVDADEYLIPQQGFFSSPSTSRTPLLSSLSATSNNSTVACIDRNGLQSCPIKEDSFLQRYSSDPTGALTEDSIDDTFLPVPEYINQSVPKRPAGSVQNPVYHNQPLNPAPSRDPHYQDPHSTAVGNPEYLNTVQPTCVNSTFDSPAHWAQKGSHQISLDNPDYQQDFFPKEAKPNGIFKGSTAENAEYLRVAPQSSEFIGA

A-431 [5] = assay: Cytotoxicity against human A431 cells overexpressing EGFR assessed as inhibition of cell proliferation treated for 12 hrs measured after 36 hrs by CYQUANT dye based assay; assay type: functional
[6] = target: Platelet-derived growth factor receptor beta (Homo sapiens, UniProt P09619); assay: Inhibition of PDGF-BB-induced PDGFR beta phosphorylation in human SF539 cells overexpressing PDGFR beta pretreated for 60 mins prior to PDGF-BB addition measured after 10 mins by phosphotyrosine ELISA cytoblot analysis; assay type: cell-based, SF-539
Sequence of Platelet-derived growth factor receptor beta (P09619 whole entry): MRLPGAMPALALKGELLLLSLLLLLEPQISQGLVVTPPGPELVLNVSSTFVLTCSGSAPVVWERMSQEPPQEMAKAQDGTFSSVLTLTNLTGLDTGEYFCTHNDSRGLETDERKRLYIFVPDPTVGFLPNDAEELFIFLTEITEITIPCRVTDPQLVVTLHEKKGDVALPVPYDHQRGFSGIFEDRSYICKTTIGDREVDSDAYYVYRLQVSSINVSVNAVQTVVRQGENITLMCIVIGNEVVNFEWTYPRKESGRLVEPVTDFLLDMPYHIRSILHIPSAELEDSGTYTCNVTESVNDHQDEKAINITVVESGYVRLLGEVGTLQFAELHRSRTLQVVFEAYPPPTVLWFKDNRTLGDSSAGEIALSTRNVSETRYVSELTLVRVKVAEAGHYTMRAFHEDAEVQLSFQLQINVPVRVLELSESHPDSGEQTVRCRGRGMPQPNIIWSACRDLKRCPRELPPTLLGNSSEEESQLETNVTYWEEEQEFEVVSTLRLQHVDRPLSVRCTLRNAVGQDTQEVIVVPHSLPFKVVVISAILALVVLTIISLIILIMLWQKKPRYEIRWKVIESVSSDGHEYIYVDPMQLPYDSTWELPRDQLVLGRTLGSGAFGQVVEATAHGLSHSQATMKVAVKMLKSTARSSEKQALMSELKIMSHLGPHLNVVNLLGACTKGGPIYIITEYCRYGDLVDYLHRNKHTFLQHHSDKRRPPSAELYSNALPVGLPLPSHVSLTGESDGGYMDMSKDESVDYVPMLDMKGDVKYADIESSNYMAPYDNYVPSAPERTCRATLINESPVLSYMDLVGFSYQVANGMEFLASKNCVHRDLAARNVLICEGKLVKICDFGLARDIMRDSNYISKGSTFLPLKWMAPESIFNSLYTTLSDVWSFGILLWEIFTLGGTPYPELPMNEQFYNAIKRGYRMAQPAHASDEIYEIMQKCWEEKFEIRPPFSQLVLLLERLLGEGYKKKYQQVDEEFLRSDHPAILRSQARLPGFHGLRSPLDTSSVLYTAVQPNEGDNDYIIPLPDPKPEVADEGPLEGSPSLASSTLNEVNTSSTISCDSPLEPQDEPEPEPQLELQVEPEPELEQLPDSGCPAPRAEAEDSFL

[7] = target: T1, Vascular endothelial growth factor receptor 1; assay: Ratio of compound IC50 to CB676475 IC50 for VEGF-induced VEGFR1 phosphorylation in human A498 cells overexpressing Flt-1 by phosphotyrosine ELISA cytoblot analysis; assay type: cell-based
Outline: (§1)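 Cells at 60–75% confluence serum-starved 18 h, then pretreated 60 min with serial compound dilutions starting at 10 before growth factor stimulation. Cells fixed 30 min at 60 °C, then 70% ethanol 30 min, blocked with 1% BSA in TBS 1 h, HRP-anti-phosphotyrosine overnight, luminol ELISA substrate; light emission imaged.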

Mus musculus [8] = assay: Toxicity in Ncr nu/nu mouse assessed as body weight loss at […], ip administered twice weekly measured for 6 weeks by whole animal toxicity assay; assay type: organism-based; conditions: in vivo, 1008 h
B16-F10 [9] = assay: Antimetastatic activity against GFP-tagged mouse B16F10 cells isografted into syngeneic athymic Ncr nu/nu mouse assessed as decrease in number of B16F10 lung metastases at […], ip administered twice weekly starting from day 8 post-tumor inoculation by hematoxylin-eosin staining; assay type: functional, organism-based
B16-F10 [10] = assay: Antitumor activity against GFP-tagged mouse B16F10 cells isografted into syngeneic athymic Ncr nu/nu mouse assessed as decrease in tumor volume at […], ip administered twice weekly starting from day 8 post-tumor inoculation; assay type: functional, organism-based
Mus musculus [11] = assay: Toxicity in Ncr nu/nu mouse assessed as body weight loss at 15 to 20 mg/kg, ip administered twice weekly measured for 6 weeks by whole animal toxicity assay; assay type: organism-based; set-up: dose 15-20 mg/kg, route intraperitoneal; conditions: in vivo, 1008 h
Chorioallantoic membrane [12] = assay: Ratio of semaxanib IC50 to compound IC50 for VEGF165/bFGF-induced angiogenesis in chicken chorioallantoic membrane by dissecting microscopic analysis; assay type: functional; conditions: Gallus gallus
[13] = Toxicity in ip dosed Ncr nu/nu mouse assessed as maximum tolerated dose administered twice weekly by whole animal toxicity assay; assay type: organism-based; conditions: in vivo
B16-F10 [14] = assay: Antitumor activity against GFP-tagged mouse B16F10 cells isografted into syngeneic athymic Ncr nu/nu mouse assessed as decrease in tumor growth rate at […], ip administered twice weekly starting from day 8 post-tumor inoculation; assay type: functional, organism-based
[15] = target: T2, Vascular endothelial growth factor receptor 2; assay: Ratio of compound IC50 to semaxanib IC50 for VEGF-induced VEGFR2 phosphorylation in human U251 cells overexpressing Flk-1 by phosphotyrosine ELISA cytoblot analysis; assay type: cell-based; conditions: U-251; outline: as §1
Mus musculus [16] = assay: Toxicity in Ncr nu/nu mouse assessed as body weight loss at 7.5 to 10 mg/kg, ip administered twice weekly measured for 6 weeks by whole animal toxicity assay; assay type: organism-based; set-up: dose 7.5-10 mg/kg, route intraperitoneal; conditions: in vivo, 1008 h
B16-F10 [17] = assay: Antiangiogenic activity against GFP-tagged mouse B16F10 cells isografted into syngeneic athymic Ncr nu/nu mouse assessed as decrease in vascular density at […], ip administered twice weekly starting from day 8 post-tumor inoculation; assay type: functional, organism-based
B16-F10 [18] = assay: Antimetastatic activity against GFP-tagged mouse B16F10 cells isografted into syngeneic athymic Ncr nu/nu mouse assessed as decrease in number of B16F10 lung metastases at 10 mg/kg, ip administered twice weekly starting from day 8 post-tumor inoculation by hematoxylin-eosin staining; assay type: functional, organism-based; set-up: dose 10 mg/kg
B16-F10 [19] = assay: Antitumor activity against GFP-tagged mouse B16F10 cells isografted into syngeneic athymic Ncr nu/nu mouse assessed as decrease in tumor growth rate at 10 mg/kg, ip administered twice weekly starting from day 8 post-tumor inoculation; assay type: functional, organism-based; set-up: dose 10 mg/kg
Outline: (§2)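 Mice bearing subcutaneous GFP-tagged B16-F10 tumors; treatment began once most tumors were caliper-measurable (day 8) after random sorting into groups. Dosing 10 mg/kg IP every Monday AM and Thursday PM; sham animals received water. Tumor length, width and depth measured Mon/Wed/Fri; volume = L×W×D; growth rate by linear regression. n = 7–10.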

B16-F10 [20] = assay: Antiangiogenic activity against GFP-tagged mouse B16F10 cells isografted into syngeneic athymic Ncr nu/nu mouse assessed as decrease in vascular density at 10 mg/kg, ip administered twice weekly starting from day 8 post-tumor inoculation; assay type: functional, organism-based; set-up: dose 10 mg/kg
B16-F10 [21] = assay: Antitumor activity against GFP-tagged mouse B16F10 cells isografted into syngeneic athymic Ncr nu/nu mouse assessed as decrease in tumor volume at 10 mg/kg, ip administered twice weekly starting from day 8 post-tumor inoculation; assay type: functional, organism-based; set-up: dose 10 mg/kg; outline: as §2
A-431 [22] = assay: Ratio of cisplatin IC50 to compound IC50 for human A431 cells overexpressing EGFR by CYQUANT dye based assay
Chorioallantoic membrane [23] = assay: Ratio of compound IC50 to semaxanib IC50 for VEGF165/bFGF-induced angiogenesis in chicken chorioallantoic membrane by dissecting microscopic analysis; assay type: functional; conditions: Gallus gallus

SMILES | pIC50 [2] | pIC50 [3] | pIC50 [4] | pIC50 [6] | Ratio IC50 [7] | pIC50 (Chorioallantoic membrane [1]) | pIC50 (A-431 [5]) | further results
Nc1nc(Nc2ccc(F)c(Br)c2)c2cc(CCc3ccccn3)[nH]c2n1 | 4.03 | 4.62 | 4.07 | < 3.30 | 5 | 7.15 | 4.91 | Activity (Mus musculus [8]): 1%; inhibition (B16-F10 [9]): Active; inhibition (B16-F10 [10]): Active; Activity (Mus musculus [11]): Toxic; Ratio IC50 (Chorioallantoic membrane [12]): 1.2; MTD [13]: 12.5 mg/kg; inhibition (B16-F10 [14]): Active; Ratio IC50 [15]: 2.4; Activity (Mus musculus [16]): Non-toxic; inhibition (B16-F10 [17]): Active
CN(Cc1cnc2nc(N)nc(N)c2n1)c1ccc(C(=O)N[C@@H](CCC(=O)O)C(=O)O)cc1 |  |  |  |  |  |  |  | inhibition (B16-F10 [18]): Active; inhibition (B16-F10 [19]): Active; inhibition (B16-F10 [20]): Active; inhibition (B16-F10 [21]): Active
Nc1nc(Nc2ccc(F)c(C(F)(F)F)c2)c2cc(CCc3ccccn3)[nH]c2n1 | < 3.70 | 3.90 | 4.81 | < 3.30 |  | 4.85 | 5.49 | 
Nc1nc(Nc2cccc(C(F)(F)F)c2)c2cc(CCc3ccccn3)[nH]c2n1 | < 3.70 | 4.78 | 4.71 | < 3.30 |  | 5.96 | 5.47 | Ratio IC50 [15]: 1.5
CC(C)(C)C(=O)Nc1nc(Nc2ccc(F)c(Br)c2)c2cc(CCc3ccccn3)[nH]c2n1 | < 3.70 | < 3.70 | 5.27 | 4.05 |  | 6.05 | 6.00 | Ratio IC50 (Chorioallantoic membrane [23]): 10

Now from value to molecule, other results behind:

pIC50 [2] | pIC50 [3] | pIC50 [4] | pIC50 [6] | Ratio IC50 [7] | SMILES | pIC50 (Chorioallantoic membrane [1]) | pIC50 (A-431 [5]) | further results
< 3.70 | 4.05 | 4.79 | < 3.30 |  | CC(C)(C)C(=O)Nc1nc(Nc2ccc(F)c(Cl)c2)c2cc(CCc3ccccn3)[nH]c2n1 | 5.70 | 5.59 | 
3.81 | 3.90 | < 3.70 | 3.37 | 5 | C#Cc1cccc(Nc2nc(NC(=O)C(C)(C)C)nc3[nH]c(CCc4ccccn4)cc23)c1 | 5.49 | 4.52 | 
< 4.30 | 4.30 |  | 4.87 |  | Nc1nc(Nc2cccc(Br)c2)c2cc(CCc3ccccn3)[nH]c2n1 | 5.14 | 4.71 | 
3.99 | 4.36 | 4.70 | 3.48 | 5 | C#Cc1cccc(Nc2nc(N)nc3[nH]c(CCc4ccccn4)cc23)c1 | 4.86 | 6.05 | Ratio IC50 (A-431 [22]): 8
< 3.70 | < 3.70 | 3.96 | < 3.30 |  | Nc1nc(Nc2ccc(F)c(Cl)c2)c2cc(CCc3ccccn3)[nH]c2n1 | 4.95 | 4.57 | 
3.89 | 4.78 | 4.89 | < 3.30 | 5 | CC(C)(C)C(=O)Nc1nc(Nc2cccc(C(F)(F)F)c2)c2cc(CCc3ccccn3)[nH]c2n1 | 5.80 | 5.54 | Ratio IC50 [15]: 1.5
3.72 | 3.82 | 4.57 | < 3.30 | 5 | CC(C)(C)C(=O)Nc1nc(Nc2ccc(F)c(C(F)(F)F)c2)c2cc(CCc3ccccn3)[nH]c2n1 | 5.07 | 5.72 | 
